Converted amounts (≈) assume the structure as drawn. Blank lines part the entries; values can stand above or below the molecule they belong to. The source made the active and inactive calls. The rule behind the calls is not given here.
Columns and labels:
[1] = Antioxidant activity assessed as DPPH radical scavenging activity incubated under dark condition for 30 mins by spectrophotometric analysis; type: functional
In short: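 DPPH radical reduction (violet to colorless in ethanol) monitored spectrophotometrically; ascorbic acid run as reference; IC50 reported in µg/ml.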

[2] = Chemical stability of the compound assessed as parent compound remaining at 1 mg/ml measured after 1 day at 45 degC by HPLC method (reference value: 100%); type: physicochemical; settings: read-out: Stability
In short: (§1)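 Sample dissolved at 1 mg in 1 mL distilled water, stored at 45 °C and analysed by HPLC at intervals up to 28 days; remaining amount expressed relative to day-0 HPLC peak area set as 100%.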

[3] = Chemical stability of the compound assessed as parent compound remaining at 1 mg/ml measured after 7 days at 45 degC by HPLC method (reference value: 100%); type: physicochemical; settings: read-out: Stability; in short: as §1
[4] = Chemical stability of the compound assessed as parent compound remaining at 1 mg/ml measured after 14 days at 45 degC by HPLC method (reference value: 100%); type: physicochemical; settings: read-out: Stability; in short: as §1
[5] = test system: RAW264.7; test: Cytotoxicity against mouse RAW264.7 cells assessed as decrease in cell viability at 100 ug/ml after 24 hrs by WST-1 assay; type: cell-based; settings: raw264.7, 24 h
[6] = Chemical stability of the compound assessed as parent compound remaining at 1 mg/ml measured after 21 days at 45 degC by HPLC method (reference value: 100%); type: physicochemical; settings: read-out: Stability; in short: as §1
[7] = test system: RAW264.7; test: Antiinflammatory activity in mouse RAW264.7 cells assessed as inhibition of LPS-induced nitric oxide production after 24 hrs by Griess reagent based assay; type: functional, cell-based
In short: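 RAW264.7 mouse macrophages co-treated with LPS (0.3 μg/mL) plus the test agent at a range of concentrations; NO output quantified as nitrite accumulated in culture medium after 24 h incubation.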

[8] = Chemical stability of the compound assessed as parent compound remaining at 1 mg/ml measured after 28 days at 45 degC by HPLC method (reference value: 100%); type: physicochemical; settings: read-out: Stability; in short: as §1
[9] = test system: Danio rerio; test: Antiinflammatory activity in Tg(mpx:GFP) zebrafish larvae assessed as decrease in neutrophil recruitment to wounded tail fin at 10 to 50 ug/ml dosed 4 hrs post amputation measured after 6 hrs; type: functional, organism-based
[10] = species: Danio rerio; test: Effect on neutrophil recruitment to wounded tail fin in Tg(mpx:GFP) zebrafish larvae at 10 to 50 ug/ml measured after 6 hrs; type: ADME, organism-based

SMILES: N[C@@H](CCC(=O)NNc1cccc(F)c1)C(=O)O
IC50 [1]: 11.44 µg/mL (≈ 44.8 µM)

SMILES: O=C1O[C@H]([C@@H](O)CO)C(O)=C1O [ASCORBIC ACID]
IC50 [1]: 17.38 µg/mL (≈ 98.7 µM)

SMILES: N[C@@H](CCC(=O)NNc1ccc(O)cc1O)C(=O)O
IC50 [1]: 28.01 µg/mL (≈ 104 µM)

SMILES: N[C@@H](CCC(=O)Nc1ccccc1O)C(=O)O
IC50 [1]: 162.42 µg/mL (≈ 682 µM)

SMILES: CS(=O)(=O)c1ccc(NNC(=O)CC[C@H](N)C(=O)O)c(F)c1
IC50 [1]: 8.72 µg/mL (≈ 26.2 µM)
remaining at 24 h, 1 mg/ml [2]: 99.4%
remaining at 168 h, 1 mg/ml [3]: 95%
remaining at 336 h, 1 mg/ml [4]: 87%
remaining at 504 h, 1 mg/ml [6]: 88.8%
inhibition [7]: Dose-dependent effect
remaining at 672 h, 1 mg/ml [8]: 87.2%
Activity [5]: Non-Toxic
Activity [9]: Active
Activity [10]: Non-Toxic

SMILES: O=C(CC[C@H](NC(=O)OCc1ccccc1)C(=O)OCc1ccccc1)NNc1ccccc1OCc1ccccc1
IC50 [1]: 44.98 µg/mL (≈ 79.2 µM)

SMILES: Cc1ccc(NNC(=O)CC[C@H](N)C(=O)O)cc1
IC50 [1]: 9.99 µg/mL (≈ 39.8 µM)
remaining at 24 h, 1 mg/ml [2]: 85.1%
remaining at 168 h, 1 mg/ml [3]: 82%
remaining at 336 h, 1 mg/ml [4]: 72.2%
remaining at 504 h, 1 mg/ml [6]: 58.1%
remaining at 672 h, 1 mg/ml [8]: 50.4%
Activity [5]: Non-Toxic

The next lines start with results.

IC50 [1]: 15.75 µg/mL (≈ 59.4 µM)
SMILES: Cc1ccc(NNC(=O)CC[C@H](N)C(=O)O)c(C)c1

remaining at 24 h, 1 mg/ml [2]: 45.7%
SMILES: N[C@@H](CCC(=O)NNc1ccccc1O)C(=O)O

IC50 [1]: 10.86 µg/mL (≈ 42.5 µM)
SMILES: N[C@@H](CCC(=O)NNc1ccccc1F)C(=O)O

IC50 [1]: 316.86 µg/mL (≈ 1180 µM)
SMILES: N[C@@H](CCC(=O)NNc1cc(O)cc(O)c1)C(=O)O

IC50 [1]: 37.19 µg/mL
SMILES: Cl.NC(CCC(=O)O)C(=O)NNc1ccccc1O (configuration not stated)

IC50 [1]: 10.67 µg/mL (≈ 42.1 µM)
SMILES: N[C@@H](CCC(=O)NNc1cccc(O)c1)C(=O)O

IC50 [1]: 17.14 µg/mL (≈ 64.6 µM)
SMILES: CCc1ccccc1NNC(=O)CC[C@H](N)C(=O)O

IC50 [1]: 6.24 µg/mL (≈ 24.8 µM)
remaining at 24 h, 1 mg/ml [2]: 82.3%
remaining at 168 h, 1 mg/ml [3]: 73.8%
remaining at 336 h, 1 mg/ml [4]: 56.7%
SMILES: Cc1ccccc1NNC(=O)CC[C@H](N)C(=O)O
Activity [5]: Non-Toxic

IC50 [1]: 10.1 µg/mL (≈ 40.2 µM)
SMILES: Cc1cccc(NNC(=O)CC[C@H](N)C(=O)O)c1

IC50 [1]: 13.77 µg/mL (≈ 53.9 µM)
SMILES: N[C@@H](CCC(=O)NNc1ccc(F)cc1)C(=O)O

IC50 [1]: 9.57 µg/mL (≈ 30.3 µM)
remaining at 24 h, 1 mg/ml [2]: 100%
remaining at 168 h, 1 mg/ml [3]: 94.6%
remaining at 336 h, 1 mg/ml [4]: 85.5%
remaining at 504 h, 1 mg/ml [6]: 79.2%
remaining at 672 h, 1 mg/ml [8]: 70.7%
SMILES: CS(=O)(=O)c1ccc(NNC(=O)CC[C@H](N)C(=O)O)cc1
